Experiment [1] addresses T1, OgOGA (Oceanicola granulosus OGA) (Oceanicola granulosus, UniProt Q2CEE3). Briefly: Inhibition of OgOGA by OGA inhibitors, 4MU-GlcNAc substrate. Type of experiment: biochemical. The gist of the method:
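OgOGA was a GST fusion expressed in E. coli and purified by affinity, anion-exchange and size-exclusion steps. Activity was measured in 25 mM Tris/HCl pH 7.5 with 0.1 mg/ml BSA and 2% DMSO at 37 °C. 4MU-GlcNAc was used at its Km for 20 min, with fluorescence read at ex 360/em 460 nm. Run in triplicate.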

Experiment [2] addresses T1, OgOGA (Oceanicola granulosus OGA). Briefly: Enzymatic deglycosylation of glycopeptide monitored by LC-MS. The experiment is classed as biochemical. The note with it: detected by LC-MS; 785 Da to 582 Da. The gist of the method: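 OgOGA expressed in E. coli as a GST fusion from a gene cloned from genomic DNA, then purified by affinity, anion-exchange and size-exclusion chromatography. Glycopeptide loss of GlcNAc followed by LC–MS: reversed-phase C18 HPLC with diode-array UV detection, coupled to a high-resolution TOF mass spectrometer.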

As usually defined, the IC50 is the concentration needed to halve the response being measured. Read a high IC50 as weaker potency.

T1 sequence (Q2CEE3 whole entry, the tested form may be a part): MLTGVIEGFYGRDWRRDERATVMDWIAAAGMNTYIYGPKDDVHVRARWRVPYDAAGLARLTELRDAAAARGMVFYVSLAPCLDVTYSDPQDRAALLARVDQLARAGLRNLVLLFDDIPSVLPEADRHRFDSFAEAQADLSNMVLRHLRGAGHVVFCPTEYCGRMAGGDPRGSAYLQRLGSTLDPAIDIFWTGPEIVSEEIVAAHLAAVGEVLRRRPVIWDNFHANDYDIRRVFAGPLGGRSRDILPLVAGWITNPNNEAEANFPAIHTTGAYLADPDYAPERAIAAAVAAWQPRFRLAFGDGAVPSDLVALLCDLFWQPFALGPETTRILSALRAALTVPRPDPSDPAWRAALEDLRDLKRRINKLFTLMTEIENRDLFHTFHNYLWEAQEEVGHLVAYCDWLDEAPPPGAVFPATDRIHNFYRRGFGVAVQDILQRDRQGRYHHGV

`CC(=O)N[C@H]1/C(=N/OC(=O)Nc2ccccc2)O[C@H](CO)[C@@H](O)[C@@H]1O` [PUGNAc, O-(2-acetamido-2-deoxy-D-glucopyranosylidene)amino-N-phenylcarbamate] displayed an IC50 in experiment [1] of 11 µM.

As for Ac-VAHS(-β-O-GlcNAc)GA-NH2, the “Deglycosylation of glycopeptide by OgOGA” value in experiment [2] was “quantitatively deglycosylate”.

For the origin of these results see PMC2973230 (Biochemical Journal, 2010).
